Results from ChEMBL document CHEMBL4145474, “Discovery of novel piperonyl derivatives as diapophytoene desaturase inhibitors for the treatment of methicillin-, vancomycin- and linezolid-resistant Staphylococcus aureus infections” (Eur J Med Chem, 2018).
Activity calls are given as the source filed them. The rule behind the calls is not given here.

What was measured:
Staphylococcus aureus [1] = assay: Inhibition of pigmentation in wild type Staphylococcus aureus Newman after 48 hrs by spectrophotometric method; assay type: functional, organism-based
Outline: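 S. aureus Newman was grown in TSB 48 h at 37 °C with a concentration series of compound in DMSO, in duplicate. Controls were a DMSO vehicle and a nonpigmented CrtN mutant. Cells were washed twice in 0.01 M PBS and pigment extracted in methanol. A450 was measured and IC50 derived by curve fitting.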

HepG2 = assay: Cytotoxicity against human HepG2 cells assessed as reduction in cell viability after 72 hrs by CCK-8 assay; assay type: functional; settings: HepG2, 72 h
Outline: (§1)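 HepG2 or HEK-293T cells were seeded at 5000 per well and grown 24 h at 37 °C, 5% CO₂. Cells were then exposed to compound for 72 h; compound came from DMSO, diluted in medium to final DMSO <0.4%, with a DMSO-matched vehicle control. Viability was read by 10% CCK-8 for 1 h, absorbance 450 nm, in triplicate.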

HEK-293T = assay: Cytotoxicity against HEK293T cells assessed as reduction in cell viability after 72 hrs by CCK-8 assay; assay type: functional; settings: Homo sapiens; outline: as §1
[2] = Solubility of the compound in water by UV analysis; assay type: physicochemical
Staphylococcus aureus [3] = assay: Antibacterial activity against wild type Staphylococcus aureus Newman assessed as bacterial survival at 1 uM after 24 hrs by H2O2 killing assay (reference value: 26.67%); assay type: functional
Staphylococcus aureus [4] = assay: Antibacterial activity against wild type Staphylococcus aureus Newman infected in BALB/c mouse assessed as decrease in bacterial load in mouse liver at 0.4 mg, ip bid administered 4.5 days measured after 90 hrs relative to control; assay type: functional
Staphylococcus aureus [5] = assay: Antibacterial activity against methicillin/linezolid-resistant Staphylococcus aureus NRS271 infected in BALB/c mouse assessed as decrease in bacterial survival in mouse liver at 0.4 mg, ip bid administered 4.5 days measured after 90 hrs; assay type: functional, organism-based
Outline: (§2)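 6–8-week-old female BALB/c mice (SPF) dosed intraperitoneally twice daily over 4.5 d at 0.1 or 0.4 mg/bid. Pre-treatment started before infection; post-treatment started 6 h after infection. Vancomycin and linezolid controls given as pre-treatment at 0.4 mg/bid. Retro-orbital inoculation: Mu50 1.1 × 10⁹ CFU, NRS271 1.8 × 10⁸ CFU. Kidneys and livers homogenised in PBS/0.01% Triton X-100 and plated on TSA for CFU.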

Staphylococcus aureus [6] = assay: Antibacterial activity against vancomycin-intermediate methicillin-resistant Staphylococcus aureus Mu50 infected in BALB/c mouse assessed as decrease in bacterial survival in mouse liver at 0.4 mg, ip bid administered 4.5 days measured after 90 hrs; assay type: functional, organism-based; outline: as §2

IC50 (Staphylococcus aureus [1]) [µM] | Structure (SMILES) | further results
0.0046 | CN(C/C=C/c1ccc(Br)cc1)Cc1ccc2c(c1)OCO2.Cl | CC50 (HepG2): 104 µM; CC50 (HEK-293T): 68.3 µM; solubility [2]: 17.5 mg/mL
> 1 | CN(C/C=C/C1CCCC1)Cc1ccc2c(c1)OCO2 | 
0.0584 | CN(C/C=C/c1ccc(F)cc1)Cc1ccc2c(c1)OCO2 | 
0.523 | CN(C/C=C/c1cccc(C(F)(F)F)c1)Cc1ccc2c(c1)OCO2 | 
> 1 | CN(C/C=C/c1cccs1)Cc1ccc2c(c1)OCO2 | 
> 1 | CN(C/C=C/c1ccco1)Cc1ccc2c(c1)OCO2 | 
> 1 | C/C(=C\c1ccc(C(F)(F)F)cc1F)CN(C)Cc1ccc2c(c1)OCO2 | 
0.0288 | CN(C/C=C/c1ccccc1C(F)(F)F)Cc1ccc2c(c1)OCO2 | 
0.0079 | COC(=O)c1ccc(/C=C/CN(C)Cc2ccc3c(c2)OCO3)cc1 | 
0.0125 | CN(C/C=C/c1ccc(C#N)cc1)Cc1ccc2c(c1)OCO2 | 
0.0157 | Cc1ccc(/C=C/CN(C)Cc2ccc3c(c2)OCO3)cc1 | 
0.121 | CN(C/C=C/c1ccccc1F)Cc1ccc2c(c1)OCO2 | 
0.0179 | CN(CC#Cc1ccc(C(F)(F)F)cc1F)Cc1ccc2c(c1)OCO2 | 
> 1 | Cc1ccccc1/C=C/CN(C)Cc1ccc2c(c1)OCO2 | 
> 1 | CN(C/C=C/c1ccccc1Cl)Cc1ccc2c(c1)OCO2 | 
0.004 | CN(C/C=C/c1ccc2ccccc2c1)Cc1ccc2c(c1)OCO2.Cl | CC50 (HepG2): 60.5 µM; CC50 (HEK-293T): 48.3 µM; solubility [2]: 4.56 mg/mL
> 1 | Fc1cc(C(F)(F)F)ccc1/C=C/CNCc1ccc2c(c1)OCO2 | 
> 1 | CN(Cc1ccc2c(c1)OCO2)C[C@@H]1C[C@H]1c1ccc(C(F)(F)F)cc1F | 
> 1 | COc1cccc(/C=C/CN(C)Cc2ccc3c(c2)OCO3)c1 | 
0.0176 | CN(C/C=C/c1ccc(Cl)cc1Cl)Cc1ccc2c(c1)OCO2 | 
0.372 | Cc1cccc(/C=C/CN(C)Cc2ccc3c(c2)OCO3)c1 | 
0.0826 | CN(C/C=C/c1ccc([N+](=O)[O-])cc1)Cc1ccc2c(c1)OCO2 | 
0.0052 | CN(C/C=C/c1ccc(C(C)(C)C)cc1)Cc1ccc2c(c1)OCO2 | 

IC50 (Staphylococcus aureus [1]) [µM] | Structure (SMILES) | further results
> 1 | CN(CCCc1ccc(C(F)(F)F)cc1F)Cc1ccc2c(c1)OCO2 | 
 | CC(=O)N[C@@H](CS)C(=O)O [ACETYLCYSTEINE] | survival at 1 µM (Staphylococcus aureus [3]): 57.3%
> 1 | CN(C/C=C/c1cccc2ccccc12)Cc1ccc2c(c1)OCO2 | 
> 1 | CC(C)N(C/C=C/c1ccc(C(F)(F)F)cc1F)Cc1ccc2c(c1)OCO2 | 
0.0042 | CN(C/C=C/c1ccc(Cl)cc1)Cc1ccc2c(c1)OCO2.Cl | CC50 (HepG2): 141 µM; CC50 (HEK-293T): 83.8 µM; solubility [2]: 18.7 mg/mL
0.112 | COc1ccc(/C=C/CN(C)Cc2ccc3c(c2)OCO3)cc1F | 
0.0035 | CN(C/C=C/c1ccc(C(F)(F)F)cc1)Cc1ccc2c(c1)OCO2.Cl | CC50 (HepG2): 69.2 µM; CC50 (HEK-293T): 133 µM; solubility [2]: 13.5 mg/mL
0.0041 | CN(C/C=C/c1ccc(C(F)F)cc1)Cc1ccc2c(c1)OCO2.Cl | CC50 (HepG2): 138 µM; CC50 (HEK-293T): 68 µM; solubility [2]: 9.03 mg/mL
0.057 | CN(C/C=C/c1ccc(C(F)(F)F)c(F)c1)Cc1ccc2c(c1)OCO2 | 
 | CC(=O)NC[C@H]1CN(c2ccc(N3CCOCC3)c(F)c2)C(=O)O1 [LINEZOLID] | Activity (Staphylococcus aureus [4]): 1.41 deltalog10CFU; Activity (Staphylococcus aureus [5]): Active; Activity (Staphylococcus aureus [6]): Active
 | C[C@@H]1[C@H](O)[C@@H](C)/C=C/C=C/C=C/C=C/C=C/C=C/C=C/[C@H](O[C@@H]2O[C@H](C)[C@@H](O)[C@H](N)[C@@H]2O)C[C@@H]2O[C@](O)(C[C@@H](O)C[C@@H](O)[C@H](O)CC[C@@H](O)C[C@@H](O)CC(=O)O[C@H]1C)C[C@H](O)[C@H]2C(=O)O [AMPHOTERICIN B] | CC50 (HepG2): 28.6 µM; CC50 (HEK-293T): 36.5 µM
0.576 | CN(C/C=C/c1cccc(Cl)c1)Cc1ccc2c(c1)OCO2 | 
0.0042 | CCOc1ccc(/C=C/CN(C)Cc2ccc3c(c2)OCO3)cc1.Cl | CC50 (HepG2): 82.6 µM; CC50 (HEK-293T): 122 µM; solubility [2]: 24.2 mg/mL
0.0091 | COc1ccc(/C=C/CN(C)Cc2ccc3c(c2)OCO3)cc1 | 
> 1 | CN(C/C=C/c1ccccc1)Cc1ccc2c(c1)OCO2 | 
0.412 | CN(C/C=C/c1cccc(F)c1)Cc1ccc2c(c1)OCO2 | 
0.0039 | CN(C/C=C/c1ccc(-c2ccccc2)cc1)Cc1ccc2c(c1)OCO2.Cl | CC50 (HepG2): 53.6 µM; CC50 (HEK-293T): 59.1 µM; solubility [2]: 5.02 mg/mL
> 1 | CCN(C/C=C/c1ccc(C(F)(F)F)cc1F)Cc1ccc2c(c1)OCO2 | 
 | CN[C@H](CC(C)C)C(=O)N[C@H]1C(=O)N[C@@H](CC(N)=O)C(=O)N[C@H]2C(=O)N[C@H]3C(=O)N[C@H](C(=O)N[C@H](C(=O)O)c4cc(O)cc(O)c4-c4cc3ccc4O)[C@H](O)c3ccc(c(Cl)c3)Oc3cc2cc(c3O[C@@H]2O[C@H](CO)[C@@H](O)[C@H](O)[C@H]2O[C@H]2C[C@](C)(N)[C@H](O)[C@H](C)O2)Oc2ccc(cc2Cl)[C@H]1O [VANCOMYCIN] | Activity (Staphylococcus aureus [4]): 2.13 deltalog10CFU
> 1 | COc1ccccc1/C=C/CN(C)Cc1ccc2c(c1)OCO2 | 
> 1 | C/C=C/CN(C)Cc1ccc2c(c1)OCO2 | 
> 1 | CN(C/C=C/C1CCCCC1)Cc1ccc2c(c1)OCO2 | 
0.0038 | COc1ccc(/C=C/CN(C)Cc2ccc3c(c2)OCO3)c(F)c1.Cl | CC50 (HepG2): 120 µM; CC50 (HEK-293T): 76.8 µM; solubility [2]: 19.2 mg/mL
